Sampled rows, rich in hits. Any-hit rate of the full collection: about 3.8%.
T cell modulator: T cell immune modulators affecting CD8 T cell-vesicle binding | 2C CD8+ T cell-vesicle binding, flow cytometry; stronger effect = lower value | response (vesicle binding), % at 7 µM | 0.068% of 330,000 active | AID 2052;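 active = response, share of CD8 T cells binding vesicles, and their 90th percentile fluorescence all below set limits, cut at about 80% in these data, passing the limit was not always enough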;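 note: values below 100% mean blocked vesicle binding to the CD8+ T cells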
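Material: 2C TCR transgenic mouse naive CD8+ T cells, MACS-purified. Also added: QL9-charged Drosophila Ld/ICAM-1/B7-1 vesicles. Timing: binding 1.5 h at 37 °C. Measured by: high-throughput flow cytometry with anti-B7-1 and anti-CD8 staining. Read-out: percent CD8+ FL2 mean versus row control. Controls: Unloaded micro-vesicles (low), QL9 vesicles with 0.7% DMSO (high).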
V-ATPase pHluor: yeast V-ATPase proton transport regulation by pHLuorin; S. cerevisiae, pHLuorin cytosolic pH fluorescence; response, % at 10 µM; 0.37% of 350,000 active; AID 504577; in the data active = response mostly above about 7.3%, no sharp cut-off; inactive = mostly below about 5.4%; note: actives read high
rCAG RNA binder: molecules binding r(CAG) RNA repeats | r(CAG) RNA repeat, TO-PRO-1 dye displacement fluorescence | inhibition, % at 3 µM | 1.3% of 370,000 active | AID 651821;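 active = inhibition above the plate cutoff, the mean of all test compounds on that plate plus 3 SD, cut at about 35% in these data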;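 note: higher means more dye released from RNA so lower well fluorescence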
MPTP inh: blocks calcium-induced mitochondrial swelling. isolated mouse mitochondria, Ca2+ swelling absorbance, 30 min. inhibition, % at 10 µM. 1.4% of 360,000 active;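 active = inhibition of 50% or more, scaled per plate between neutral and stimulator controls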
Exocytosis inh: lytic granule exocytosis inhibition. 0.66% of 360,000 active. inhibition, % at 10 µM. TALL-104 LAMP-1 surface exposure, flow cytometry; cells stimulated with thapsigargin and PMA;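 active = inhibition above about 55%, limit read from the data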
B2AR ag: human beta-2 adrenergic receptor agonism by FAP. Am2.2-beta2AR cells, FAP receptor internalization, flow cytometry. 0.43% of 340,000 active. P07550. response, % (test concentration not listed);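 active = response above a set limit, near 3 SD of response in nonfluorescent compounds, cut at about 42% in these data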
Target sequence (P07550 whole entry, looked up): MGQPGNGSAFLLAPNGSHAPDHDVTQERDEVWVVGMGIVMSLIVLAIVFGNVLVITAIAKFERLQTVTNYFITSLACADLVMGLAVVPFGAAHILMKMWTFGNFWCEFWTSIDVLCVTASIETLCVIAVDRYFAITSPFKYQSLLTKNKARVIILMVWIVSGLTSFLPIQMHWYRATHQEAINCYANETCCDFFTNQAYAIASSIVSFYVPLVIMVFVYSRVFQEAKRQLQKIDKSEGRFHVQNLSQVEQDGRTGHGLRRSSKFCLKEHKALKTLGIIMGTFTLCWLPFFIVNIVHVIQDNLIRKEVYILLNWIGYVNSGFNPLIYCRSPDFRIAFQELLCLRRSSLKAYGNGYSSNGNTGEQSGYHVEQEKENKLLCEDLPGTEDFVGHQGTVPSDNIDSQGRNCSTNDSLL
rCAG binder conf: r(CAG) RNA repeat binding, confirmation; shares compounds with rCAG RNA binder; TO-PRO-1 dye displacement fluorescence; inhibition, % at 3 µM; 70% of 4,300 active;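 active = inhibition above a per-plate cutoff, the mean inhibition of sample wells plus 3 SD, cut at about 35% in these data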;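 note: loss of TO-PRO-1 fluorescence as compound displaces dye from 1x1 AA loop RNA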
dCAG dye counter: disrupts DNA CAG TO-PRO-1 complex, flagging rCAG hits. shares compounds with rCAG RNA binder. d(CAG) DNA oligo TO-PRO-1 dye displacement, fluorescence. inhibition, % at 3 µM. 94% of 4,300 active. AID 652068;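 active = inhibition above its plate's cutoff, the mean test-well inhibition plus 3 SD, cut at about 4.8% in these data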;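 note: hits displace the dye from DNA and so lower well fluorescence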
dCAG dye DR: counter-screen for rCAG binders: inhibitors of DNA CAG TO-PRO-1 complex. shares compounds with rCAG RNA binder. DNA CAG/GTC duplex TO-PRO-1 dye displacement fluorescence. IC50, µM. 20% of 250 active. AID 686960; in the data active = IC50 below about 10 µM
Numbers stand for hits; i = inactive; nt = not tested or not shown.

SMILES	T cell modulator	V-ATPase pHluor	rCAG RNA binder	MPTP inh	Exocytosis inh	B2AR ag	rCAG binder conf	dCAG dye counter	others
Cc1ccc(N2CCN(S(=O)(=O)N3CCCCCC3)CC2)cc1Cl	i	i	i	i	i	i	nt	nt
COc1ccc(-c2ccc3c(n2)CCCN3S(=O)(=O)c2cccs2)cc1	nt	nt	i	nt	nt	nt	nt	nt
CCCOc1ccc(C(=O)N/N=C/c2c[nH]c3ccc(Br)cc23)cc1	i	i	37	i	i	i	i	12
C/C(=N\NC(=O)CCC(=O)Nc1ccccc1)c1cccs1	i	i	i	i	i	i	nt	nt
Cc1csc(NC(=O)CSc2sc3c(O)cc(=O)[nH]c3c2C#N)n1	i	i	74.7	i	i	i	36.5	14.4
O=C(Nc1cccc(Cl)c1)OCCOCCOC(=O)Nc1cccc(Cl)c1	nt	i	i	i	i	i	nt	nt
CN(C(=O)c1cccc(NC(=O)Cc2ccc(NC(=O)C3CCN(C(=O)C4CC4)CC3)cc2)c1)C1CCCC1	nt	i	i	i	i	i	nt	nt
O=C(NCc1ccccc1)c1ccc2nc(-c3ccco3)c(-c3ccco3)nc2c1	i	i	56	i	i	i	56	26
CC(=O)[C@H]1CC[C@H]2[C@@H]3CC=C4C[C@@H](OS(=O)(=O)O)CC[C@]4(C)[C@H]3CC[C@]12C	nt	i	39.3	i	i	i	39.2	9.8
COC(=O)c1ccc(CN(c2ccc(C(=O)O)c(O)c2)S(=O)(=O)c2ccc(Cl)c([N+](=O)[O-])c2)cc1	i	i	43.1	i	i	i	52.4	17.6
CC(C)(C)c1ccc(S(=O)(=O)N2CC(C(=O)O)Oc3ccc(Cl)cc32)cc1 (stereo not drawn)	i	i	63	i	i	i	63	26
CC(=O)Nc1ccc(C=NNc2ccc([N+](=O)[O-])cc2S(=O)(=O)Nc2ccccc2C(=O)O)cc1	i	i	57	i	i	i	89	65
COc1ccc(-c2cc(-c3nnc(SCC(=O)Nc4ccc(OCc5ccccc5)cc4)n3N)[nH]n2)cc1	nt	nt	i	nt	nt	nt	nt	nt
CCCCCCCCN1C(=O)[C@@H](CC(=O)N2CCSCC2)C[C@@]2(C(=O)OC)C1=C[C@H](C(C)C)O[C@@H]2C1CC1	nt	nt	i	nt	nt	nt	nt	nt
C=CCn1c(SCc2ccc(Br)cc2F)nc2cc(C(=O)O)ccc2c1=O	i	i	57	i	i	i	60	22
COC(=O)C1CN(Cc2ccc(OC)cc2)CCS(=O)(=O)N1Cc1ccc(C(F)(F)F)cc1 (stereo not drawn)	nt	nt	i	nt	nt	nt	nt	nt
COc1ccc(-n2c(SCC(=O)Nc3cc(C)c(NC(=O)c4ccccc4)cc3OC)nnc2-c2ccccc2F)cc1	nt	nt	i	nt	nt	nt	nt	nt
NNc1nc2sc3c(c2c(=O)[nH]1)CCc1ccccc1-3	i	i	44	i	i	i	i	8.4
COc1ccc(Nc2nc(N3CCN(S(C)(=O)=O)CC3)nc3ccccc23)c(OC)c1	i	i	i	i	i	i	nt	nt
CCN(CC)S(=O)(=O)c1ccc(O)c(NC(=O)c2ccc(N3CCOCC3)c([N+](=O)[O-])c2)c1	i	i	52.9	i	i	i	43.5	12.7
Oc1ccc2ccccc2c1/C=C/c1ccc2c(Br)cc(Br)c(O)c2n1	nt	i	48	i	i	i	50	32
COC(=O)C1CN(Cc2ccc(F)cc2)CCS(=O)(=O)N1Cc1cn(Cc2ccc(Cl)cc2)nn1 (stereo not drawn)	nt	nt	i	nt	nt	nt	nt	nt
COc1ccc(C(=O)N/N=C/c2c[nH]c3ccccc23)cc1	i	i	i	i	i	i	nt	nt

Assay outcomes (PubChem BioAssay)
